Results gathered from unrelated publications.
Protocols differ between the studies behind these lines.
Target: Testis-specific serine/threonine-protein kinase 1 (TSSK1B, Homo sapiens, UniProt Q9BXA7)
One construct used (Q9BXA7 1-367): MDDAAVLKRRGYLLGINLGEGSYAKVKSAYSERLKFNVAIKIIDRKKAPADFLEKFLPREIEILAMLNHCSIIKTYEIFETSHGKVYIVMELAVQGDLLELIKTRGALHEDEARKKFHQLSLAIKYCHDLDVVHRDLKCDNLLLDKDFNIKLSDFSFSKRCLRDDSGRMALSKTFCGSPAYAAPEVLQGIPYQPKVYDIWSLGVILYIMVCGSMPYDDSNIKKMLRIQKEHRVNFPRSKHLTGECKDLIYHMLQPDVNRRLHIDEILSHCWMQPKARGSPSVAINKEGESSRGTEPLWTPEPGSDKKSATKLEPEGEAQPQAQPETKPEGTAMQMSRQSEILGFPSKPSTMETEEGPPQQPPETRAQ

| SMILES | read-out | mode | method | tested at | quantity | value |
| --- | --- | --- | --- | --- | --- | --- |
| CC(C)(C)c1cc(C=C(C#N)C#N)cc(Br)c1O | enzyme activity | inhibitor |  | 0.5 µM | remaining activity | 95.6% |
| Cn1cc(-c2cccc(N3CCc4c(sc5c4CC(C)(C)C5)C3=O)c2CO)cc(Nc2ccncn2)c1=O | enzyme activity | inhibitor |  | 1 µM | inhibition | 5% |
| N#CC1(c2ccccn2)CCN(Cc2cc(C(=O)O)c(=O)n3ccccc23)CC1 | cell-free assay |  | competition with immobilised ligand | 1 µM | remaining binding | 74% |
| Cc1nn(C)cc1-c1nc2c(N3CCN(Cc4ccc(Cl)cc4)CC3)c(Cl)cnc2[nH]1 | binding |  | competition with immobilised ligand | 1 µM | remaining binding | 100% |
| O=c1[nH]c2ccccc2n1C1CCN(Cc2ccc(-c3[nH]c4cc5ncnc5cc4nc3-c3ccccc3)cc2)CC1 | cell-free assay |  |  | 0.5 µM | remaining signal | 96.5% |
| COc1ncccc1-c1cnn2ccc(N3CCN(C(=O)OC(C)C)CC3)nc12 | binding |  | competition with immobilised ligand | 1 µM | remaining binding | 54% |
| Cn1cncc1[C@@](O)(COc1ccc(C#N)cc1-c1ccc(OC(F)(F)F)cc1)c1ccc(C#N)cc1 | cell-free assay |  | competition with immobilised ligand | 1 µM | remaining binding | 70% |
| Nc1ncc(-c2nc(N3CCOCC3)nc(N3CCOCC3)n2)c(C(F)F)n1 | binding |  | competition with immobilised ligand | 10 µM | remaining binding | 100% |
| COc1cc(Nc2ncc(F)c(Nc3ccc4c(n3)NC(=O)C(C)(C)O4)n2)cc(OC)c1OC | binding |  |  | 10 µM | inhibition | 97% |
| Cn1cc(-c2cc(F)cc(N3CCn4c(cc5c4CCCC5)C3=O)c2CO)cc(Nc2ccc(N3CCN(C4COC4)CC3)cn2)c1=O | enzyme activity | inhibitor |  | 0.1 µM | inhibition | 9% |
